In ChEMBL document CHEMBL3272049, “Estrogen potentiating activity of two spiro compounds having approximately similar molecular dimensions to stilbestrol” (1977):

What was measured:
Assay type in all cases: functional
Settings in all cases: route intraperitoneal
Mus musculus [1] = test: Estrogenic activity in albino CFLP-ICI strain 1 mouse assessed as uterine ratio at 0.01 mg/kg, ip qd for three consecutive days measured 24 hrs post last dose relative to body weight
Mus musculus [2] = test: Estrogenic activity in albino CFLP-ICI strain 1 mouse assessed as change in uterus weight at 0.01 mg/kg, ip qd for three consecutive days measured 24 hrs post last dose (reference value: 6.9 +/- 0.7 mg)
Mus musculus [3] = test: Potentiation of stilbesterol-induced estrogenic activity in albino CFLP-ICI strain 1 mouse assessed as uterine ratio at 0.001 mg/kg, ip qd for three consecutive days measured 24 hrs post last dose relative to body weight
How it was run: (§1)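 Mice received stilbestrol 0.01 mg/kg together with graded doses of spiro derivative, both in arachis oil, ip once daily at 10.00 h for three consecutive days; comparison group got stilbestrol alone. Killed by cervical dislocation 24 h after final dose. Uteri dissected free of fat, blotted and weighed. Uterine ratio = uterine weight (mg)/body weight (g) × 100; mean ± SE.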

Mus musculus [4] = test: Estrogenic activity in albino CFLP-ICI strain 1 mouse assessed as uterine ratio at 0.1 mg/kg, ip qd for three consecutive days measured 24 hrs post last dose relative to body weight
Mus musculus [5] = test: Potentiation of stilbesterol-induced estrogenic activity in albino CFLP-ICI strain 1 mouse assessed as uterine ratio at 10 mg/kg, ip qd for three consecutive days measured 24 hrs post last dose relative to body weight; how it was run: as §1
Mus musculus [6] = test: Potentiation of stilbesterol-induced estrogenic activity in albino CFLP-ICI strain 1 mouse assessed as change in uterus weight at 10 mg/kg, ip qd for three consecutive days measured 24 hrs post last dose relative to control; how it was run: as §1
Mus musculus [7] = test: Estrogenic activity in albino CFLP-ICI strain 1 mouse assessed as change in uterus weight at 10 mg/kg, ip qd for three consecutive days measured 24 hrs post last dose (reference value: 6.9 +/- 0.7 mg)
Mus musculus [8] = test: Potentiation of stilbesterol-induced estrogenic activity in albino CFLP-ICI strain 1 mouse assessed as uterine ratio at 0.1 mg/kg, ip qd for three consecutive days measured 24 hrs post last dose relative to body weight; how it was run: as §1
Mus musculus [9] = test: Estrogenic activity in albino CFLP-ICI strain 1 mouse assessed as uterine ratio at 10 mg/kg, ip qd for three consecutive days measured 24 hrs post last dose relative to body weight
Mus musculus [10] = test: Potentiation of stilbesterol-induced estrogenic activity in albino CFLP-ICI strain 1 mouse assessed as change in uterus weight at 0.1 mg/kg, ip qd for three consecutive days measured 24 hrs post last dose relative to control; how it was run: as §1
Mus musculus [11] = test: Potentiation of stilbesterol-induced estrogenic activity in albino CFLP-ICI strain 1 mouse assessed as change in uterus weight at 0.01 mg/kg, ip qd for three consecutive days measured 24 hrs post last dose relative to control; how it was run: as §1
Mus musculus [12] = test: Potentiation of stilbesterol-induced estrogenic activity in albino CFLP-ICI strain 1 mouse assessed as change in uterus weight at 0.001 mg/kg, ip qd for three consecutive days measured 24 hrs post last dose relative to control; how it was run: as §1
Mus musculus [13] = test: Potentiation of stilbesterol-induced estrogenic activity in albino CFLP-ICI strain 1 mouse assessed as uterine ratio at 0.01 mg/kg, ip qd for three consecutive days measured 24 hrs post last dose relative to body weight; how it was run: as §1
Mus musculus [14] = test: Estrogenic activity in albino CFLP-ICI strain 1 mouse assessed as change in uterus weight at 0.1 mg/kg, ip qd for three consecutive days measured 24 hrs post last dose (reference value: 6.9 +/- 0.7 mg)

SMILES	Ratio (Mus musculus [1])	Activity (Mus musculus [2])	Ratio (Mus musculus [3])	Ratio (Mus musculus [4])	Ratio (Mus musculus [5])	Activity (Mus musculus [6])	Activity (Mus musculus [7])	Ratio (Mus musculus [8])	Ratio (Mus musculus [9])	Activity (Mus musculus [10])	Activity (Mus musculus [11])	Activity (Mus musculus [12])	Ratio (Mus musculus [13])	Activity (Mus musculus [14])
CC/C(=C(/CC)c1ccc(O)cc1)c1ccc(O)cc1 [DIETHYLSTILBESTROL]	167	17.5 mg												
O=C1CCC2(CC1)CCc1ccccc1C2=O			306	78	293	36.5 mg	6.9 mg	293	64	30.7 mg	37.1 mg	29.9 mg	377	10 mg
OC1CCC2(CC1)Cc1ccccc1C2O (configuration not stated)				80	247	29.2 mg	9.7 mg		86		24.5 mg		225	7.4 mg
